Out of some 2,500 compounds screened, about 460 (18%) were called active. The list is a sample of the results. Values without a mark were called inactive.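 How the source made its calls: active means mean activation above a cutoff of low control average plus 3 SD from the earlier screen (cut at about 12% in these data); inactive means the rest.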

The assay can be described thus: compound fluorescence interference without thin filaments, confirmation, artefact control for cardiac RTF calcium sensitizer project, biochemical (AID 504382). As to conditions: IANBD fluorescence interference counterscreen, buffer, EC20 Ca2+; at 7.2 µM; hits give high values; scaled: EC20 calcium 0, EC100 calcium 100. The method in brief: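 timing = compound incubation 15 min at 25 °C before fluorescence reading | technique = fluorescence at 480 nm excitation, 540 nm emission | evaluation = interference relative to controls | replication = triplicate wells per compound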
In the case of `O=c1c(/C=N/Nc2ccccc2)c(Sc2nnnn2-c2ccccc2)nc2ccccn12`, the fluorescence artifact activation was -0.06%.

As for `O=C1C(=Cc2ccco2)CCCC1=Cc1ccco1`, the fluorescence artifact activation was 6.25%.

Turning to `O=C(c1cccs1)N1CCN=C1SCc1cccc(F)c1`, the fluorescence artifact activation was 0.02%.

On to `CCOc1ccc(C2C(C#N)=C(N)SC(N)=C2C#N)cc1OCC`, for which the fluorescence artifact activation was 11.7% (active).

Consider `COc1cc(/C=C2\SC(=Nc3ccc(Cl)c(C(=O)O)c3)NC2=O)c(Br)c(Br)c1O`, for which the fluorescence artifact activation was 17.6% (active).

Take `COc1cc2c3nnc(-c4ccc(F)cc4)c-3cn(Cc3ccc(C)cc3)c2cc1OC`: the fluorescence artifact activation was 0.37%.

As to `CSc1nc2ccccc2n1CC(=O)Nc1c(C)cccc1C`, the fluorescence artifact activation is 2.26%.

Consider `COC(=O)CN(c1cc(OC)ccc1OC)S(=O)(=O)c1ccc(OC)c(OC)c1`, for which the fluorescence artifact activation is 0.04%.

As to `CC1(C)CC2CC(C)(CN2C(=S)Nc2ccccc2F)C1` (stereo unspecified), the fluorescence artifact activation is 0.69%.

With `Cc1ccc2nc(/C(C#N)=C\c3ccc(N4CCOCC4)o3)[nH]c2c1`, the fluorescence artifact activation was 16.5% (active).

As to `CCOC(=O)/C(=C\c1c[nH]c2ccccc12)NC(C)=O`, the fluorescence artifact activation is 7.92%.

As to `Cc1ccc(S(=O)(=O)/N=C2/NC(=O)/C(=C/c3cc([N+](=O)[O-])ccc3O)S2)cc1`, the fluorescence artifact activation is 1.59%.

In the case of `N=C1/C(=C\c2coc3ccccc3c2=O)C(=O)N=C2SC(c3ccncc3)=NN12`, the fluorescence artifact activation was 7.67%.

Regarding `COc1ccc(C2=NS(=O)(=O)N(C)C(C(=O)NC3CCCC3)=C2)cc1`, the fluorescence artifact activation was -0.02%.

For the compound `CCCCC(=O)Nc1ccc(C(=O)Nc2ccc(OC)cc2[N+](=O)[O-])cc1`, the fluorescence artifact activation is 2.86%.

As to `CC(C(=O)NNS(=O)(=O)c1cccc(C(F)(F)F)c1)n1nnc(N2CCOCC2)n1` (stereo unspecified), the fluorescence artifact activation is 0.4%.

As for `COc1ccc2c(Cl)c(C(=O)N/N=C3\CCCC(=O)C3)sc2c1`, the fluorescence artifact activation is 16.2% (active).

`Cc1ccccc1NS(=O)(=O)c1ccc(OCC(=O)N2CCCCC2)cc1`: the fluorescence artifact activation was -0.04%.

For `O=C(NCc1ccccc1Cl)c1ccc2nc[nH]c2c1`, the fluorescence artifact activation is -0.08%.

`CCOc1c2ccc(C(=O)NCc3ccc(C)cc3)cc2nn1CCOC`: the fluorescence artifact activation is 0.08%.

For `CN1C2CCC1/C(=C/c1cccn1C)C(=O)/C2=C\c1cccn1C`, the fluorescence artifact activation was 0.09%.

Consider `O=c1[nH][nH]c(C(F)(F)F)c1C=Nc1cccc(Cl)c1`, for which the fluorescence artifact activation was 1.19%.

With `N#C/C(=C\c1ccc(-c2ccc(F)cc2)o1)C(=O)Nc1nc(-c2cccs2)cs1`, the fluorescence artifact activation was 15.1% (active).

On to `Nc1nc(SCc2cccc(Br)c2)n[nH]1`, for which the fluorescence artifact activation was 0.03%.

`COC(=O)C[n+]1cccc2ccccc21`: the fluorescence artifact activation was 81.3% (active).

`COc1ccc(NC(=O)C(c2ccc(C)cc2)N(C)C(=O)Cc2cccs2)cc1` (stereo unspecified): the fluorescence artifact activation is 0.03%.

As to `CCOc1ccc(NC(=O)COC(=O)CCN2C(=O)C3CC=CCC3C2=O)cc1OCC` (stereo unspecified), the fluorescence artifact activation was 0.5%.

Regarding `COc1ccc(C(=O)/C=C/c2cn(CC(O)CN3CCOCC3)c3ccccc23)cc1` (stereo unspecified), the fluorescence artifact activation is 6.56%.

In the case of `CCOc1ccccc1N1CCN(CC(=O)c2c(N)n(C)c(=O)n(C)c2=O)CC1`, the fluorescence artifact activation is 2.53%.

For the compound `CC(NC(=O)CN1CCC(C(N)=O)CC1)c1ccccc1` (stereo unspecified), the fluorescence artifact activation is -0.04%.

In the case of `O=C(Nc1ccccc1)C1=C[C@H](c2ccc3c(c2)OCO3)C[C@H](OCCCCO)O1`, the fluorescence artifact activation is 1.74%.

Regarding `CSc1cccc(NC(=O)c2ccc(Cl)nc2)c1`, the fluorescence artifact activation was -0.04%.

`CN1CCc2c(sc3c2C(=O)NC(c2ccccn2)N3)C1` (stereo unspecified): the fluorescence artifact activation was 0.36%.

Consider `O=C(CSc1ccc(-c2cccs2)nn1)N1CCCCC1`, for which the fluorescence artifact activation is 0.91%.

Regarding `CCOc1ccc(N2C(=O)CC(SCc3nc4ccccc4[nH]3)C2=O)cc1` (stereo unspecified), the fluorescence artifact activation was 0.12%.

For `CCCC(NC(=O)CCc1c(C)c2cc3c(-c4ccccc4)coc3cc2oc1=O)C(=O)O` (stereo unspecified), the fluorescence artifact activation was 35.8% (active).

Take `O=C(NCCN1CCOCC1)c1ccccc1N1C(=O)[C@@H]2Cc3c([nH]c4ccccc34)C(c3ccc(F)cc3)N2C1=O` (stereo partly specified): the fluorescence artifact activation was 0.13%.

As for `CCN(CC)CC(C(=O)N(CC)CC)P(=O)(c1ccccc1)c1ccccc1` (stereo unspecified), the fluorescence artifact activation is 1.03%.

For `Cc1oc2c(cc(NS(=O)(=O)c3ccc(C(C)C)cc3)c3ccccc32)c1C(=O)O`, the fluorescence artifact activation is -0.05%.

Regarding `O=C(CCCN1C(=O)c2ccccc2C1=O)Nc1ccc(S(=O)(=O)N2CCCCC2)cc1`, the fluorescence artifact activation was 0.02%.

Take `COc1cccc(C2C(C#N)=C(N)Oc3cc(C)oc(=O)c32)c1OC` (stereo unspecified): the fluorescence artifact activation was 6.53%.

Take `CCN(CC)c1ccc(/C=C(\C#N)C(=O)NCc2ccccc2)cc1`: the fluorescence artifact activation is 13.8% (active).

As to `O=C(OCCN1CCCCC1)c1ccccc1Br`, the fluorescence artifact activation is -0.03%.

For `CC(=O)Nc1ccc2nc3c(=O)n(C)c(=O)n(C)c3nc2c1`, the fluorescence artifact activation is 1.77%.

On to `CCCC(=O)NCCCc1nc2ccccc2n1C`, for which the fluorescence artifact activation is 43.2% (active).

In the case of `CCCCN(C(=O)c1ccc([N+](=O)[O-])o1)c1c(N)n(CCCC)c(=O)[nH]c1=O`, the fluorescence artifact activation is -0.06%.

For the compound `CC1=Nc2ccccc2/C1=C\c1nc(-c2ccc(F)cc2)oc1O`, the fluorescence artifact activation was 0.71%.

In the case of `COc1ccc(OC)c(NC(=O)NCCc2cccc(Cl)c2)c1`, the fluorescence artifact activation was 0.03%.

For `CSCC(O)Cn1ncc2ccccc2c1=O` (stereo unspecified), the fluorescence artifact activation is -0.02%.

For `CCN1/C(=C/c2ccc3cc(C)ccc3[n+]2CC)Sc2ccc3sccc3c21`, the fluorescence artifact activation was 0.99%.

Regarding `COc1ccc(CNC(=O)C(C#N)c2nc3ccccc3nc2N2CCCC2)cc1` (stereo unspecified), the fluorescence artifact activation was -0.08%.

Take `Cc1cccn2c(=O)c3cc(C#N)c(=NC(=O)c4cccs4)n(CCCOC(C)C)c3nc12`: the fluorescence artifact activation is -0.06%.

As for `CC(=O)NCC(O)c1ccc([N+](=O)[O-])cc1` (stereo unspecified), the fluorescence artifact activation was -0.01%.

For `COc1cc(OC)c(OC)cc1/C=C1\Oc2cc(OCC(=O)N3Cc4ccccc4C[C@H]3C(=O)O)ccc2C1=O`, the fluorescence artifact activation is -0.01%.

As for `CC1=CC2=NC(=O)/C(=C\c3ccc(-c4cccc(Cl)c4)o3)C(=N)N2O1`, the fluorescence artifact activation was 7.64%.

Turning to `CCN(C(=O)c1cnc(NC(C)C)cc1C(F)(F)F)c1ccc(Cl)cc1`, the fluorescence artifact activation is -0.05%.

In the case of `CN1CCC(N(CCc2ccccc2)C(=O)CCC(=O)O)CC1`, the fluorescence artifact activation was 46% (active).

Take `COC(=O)c1sc(N2C(=O)C(O)=C(C(=O)c3ccc(C)o3)C2c2ccc(F)cc2)nc1C` (stereo unspecified): the fluorescence artifact activation is 7.6%.

Consider `CN(CC(=O)Nc1ccccc1Cl)C(=O)c1cc(=O)[nH]c2ccccc12`, for which the fluorescence artifact activation was 17.4% (active).

Turning to `Cc1ccc(-c2nc(N)n(C(=O)c3cccnc3)n2)cc1`, the fluorescence artifact activation was 57.1% (active).

`CCOC(=O)C1(CCc2ccccc2)CCN(C(=O)c2occc2C)CC1`: the fluorescence artifact activation was 3.37%.
